Common to all, as to format: functional
Assay [1] concerns Escherichia coli. As to the kind of experiment: Antibacterial activity against Escherichia coli ATCC 25922 assessed as bacterial growth inhibition by broth microdilution assay. A digest of the protocol:
(§1)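 Broth microdilution. Bacteria from glycerol stocks were grown overnight on blood agar at 37 °C, then colonies were suspended in TSB and grown to OD600 0.5. Compounds were dissolved in DMSO at 6.4 mg mL−1 (stock) and serially diluted in CAMHB (Mg2+ 12.5, Ca2+ 20 μg mL−1) in polypropylene plates. Inoculum was 10^6 CFU mL−1 final, incubated at 37 °C. MIC = lowest concentration without visible growth; values consistent across at least triplicate experiments.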
In general terms: In broth dilution the organism is exposed to a series of concentrations in liquid medium.

Assay [2] relates to Escherichia coli. As to the kind of experiment: Antibacterial activity against Escherichia coli 1313 assessed as bacterial growth inhibition by broth microdilution assay. A digest of the protocol: as §1
Assay [3] relates to Escherichia coli. As to the kind of experiment: Antibacterial activity against multidrug-resistant Escherichia coli NCTC 13846 assessed as bacterial growth inhibition by broth microdilution assay. A digest of the protocol: (§2)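 Broth microdilution MIC. Strains grown overnight on blood agar at 37 °C, colonies suspended in TSB and grown to OD600 0.5. Compounds dissolved in DMSO (6.4 mg mL−1 stock), diluted serially in CAMHB (12.5 μg mL−1 Mg2+, 20 μg mL−1 Ca2+) on polypropylene plates. Final inoculum 10^6 CFU mL−1, 37 °C under gas-permeable membrane. MIC is the lowest concentration with no visible growth, consistent across at least triplicate experiments.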

The subject of assay [4] is Klebsiella pneumoniae. As to the kind of experiment: Antibacterial activity against Klebsiella pneumoniae ATCC 13883 assessed as bacterial growth inhibition by broth microdilution assay. The procedure, abridged:
as §1

Assay [5] relates to Klebsiella pneumoniae. As to the kind of experiment: Antibacterial activity against Klebsiella pneumoniae JS-123 assessed as bacterial growth inhibition by broth microdilution assay. A digest of the protocol: as §1
Assay [6] concerns Klebsiella pneumoniae. As to the kind of experiment: Antibacterial activity against Klebsiella pneumoniae NCTC 13443 assessed as bacterial growth inhibition by broth microdilution assay. A digest of the protocol: as §1
In assay [7] the test system is Acinetobacter baumannii. As to the kind of experiment: Antibacterial activity against Acinetobacter baumannii ATCC 19606 assessed as bacterial growth inhibition by broth microdilution assay. The procedure, abridged:
as §2

Assay [8] deals with Acinetobacter baumannii. As to the kind of experiment: Antibacterial activity against Acinetobacter baumannii ATCC 17978 assessed as bacterial growth inhibition by broth microdilution assay. A digest of the protocol: as §2
The subject of assay [9] is Acinetobacter baumannii. As to the kind of experiment: Antibacterial activity against multidrug-resistant Acinetobacter baumannii assessed as bacterial growth inhibition by broth microdilution assay. The procedure, abridged: as §2
In assay [10] the test system is Acinetobacter baumannii. As to the kind of experiment: Antibacterial activity against Acinetobacter baumannii 2018-006 assessed as bacterial growth inhibition by broth microdilution assay. A digest of the protocol: as §2
Assay [11] has as its system Pseudomonas aeruginosa. As to the kind of experiment: Antibacterial activity against Pseudomonas aeruginosa ATCC 27853 assessed as bacterial growth inhibition by broth microdilution assay. The procedure, abridged:
as §1

The test system of assay [12] is Pseudomonas aeruginosa. As to the kind of experiment: Antibacterial activity against Pseudomonas aeruginosa NRZ 08418 assessed as bacterial growth inhibition by broth microdilution assay. The procedure, abridged:
as §1

Assay [13] concerns Pseudomonas aeruginosa. As to the kind of experiment: Antibacterial activity against Pseudomonas aeruginosa NRZ 03961 assessed as bacterial growth inhibition by broth microdilution assay. The procedure, abridged: as §1

Molecules are shown by their SMILES. In brackets after ≈: the same amount, converted by molar mass.

One may read the MIC as the least concentration at which growth counts as inhibited.

Regarding `CC(C)C[C@@H]1NC(=O)[C@@H](Cc2ccccc2)NC(=O)[C@H](CCN)NC(=O)[C@@H](NC(=O)[C@@H](CO)NC(=O)[C@@H](NC(=O)[C@H](N)CSSCCC2CCCCC2)[C@@H](C)O)CCNC(=O)[C@H]([C@@H](C)O)NC(=O)[C@H](CCN)NC(=O)[C@H](CCN)NC1=O`, the minimal inhibitory concentration (MIC) was determined as 2 µg/mL (≈ 1.67 µM) with Escherichia coli [1]; 1 µg/mL (≈ 0.836 µM) in the assay on Escherichia coli [2]; 8 µg/mL (≈ 6.69 µM) in the assay with Escherichia coli [3]; 1 µg/mL (≈ 0.836 µM) in the assay with Klebsiella pneumoniae [4]; 1 µg/mL (≈ 0.836 µM) in the assay with Klebsiella pneumoniae [5]; 1 µg/mL (≈ 0.836 µM) with Klebsiella pneumoniae [6]. Also, the minimal inhibitory concentration (MIC) was 0.25 µg/mL (≈ 0.209 µM) in the assay on Acinetobacter baumannii [7]; 1 µg/mL (≈ 0.836 µM) with Acinetobacter baumannii [8]; 1 µg/mL (≈ 0.836 µM) with Acinetobacter baumannii [9]; 0.5 µg/mL (≈ 0.418 µM) with Acinetobacter baumannii [10]; 4 µg/mL (≈ 3.35 µM) with Pseudomonas aeruginosa [11]; 4 µg/mL (≈ 3.35 µM) in the assay with Pseudomonas aeruginosa [12]. In addition, the MIC in the assay with Pseudomonas aeruginosa [13] was 4 µg/mL (≈ 3.35 µM).

For the compound `CC(C)CCSSC[C@@H](N)C(=O)N[C@H](C(=O)NCC(=O)N[C@H]1CCNC(=O)[C@H]([C@@H](C)O)NC(=O)[C@H](CCN)NC(=O)[C@H](CCN)NC(=O)[C@H](CC(C)C)NC(=O)[C@@H](Cc2ccccc2)NC(=O)[C@H](CCN)NC1=O)[C@@H](C)O`, the MIC in the assay on Escherichia coli [1] is 2 µg/mL (≈ 1.78 µM); in the assay with Escherichia coli [2] it was 0.25 µg/mL (≈ 0.222 µM); in the assay with Escherichia coli [3], 16 µg/mL (≈ 14.2 µM); with Klebsiella pneumoniae [4] it was 0.5 µg/mL (≈ 0.444 µM); in the assay with Klebsiella pneumoniae [5], 0.5 µg/mL (≈ 0.444 µM); with Klebsiella pneumoniae [6] it was 0.5 µg/mL (≈ 0.444 µM). In addition, the MIC in the assay with Acinetobacter baumannii [7] was 0.5 µg/mL (≈ 0.444 µM); with Acinetobacter baumannii [8] it was 0.5 µg/mL (≈ 0.444 µM); in the assay on Acinetobacter baumannii [9], 0.5 µg/mL (≈ 0.444 µM); with Acinetobacter baumannii [10], 0.5 µg/mL (≈ 0.444 µM); in the assay on Pseudomonas aeruginosa [11], 4 µg/mL (≈ 3.55 µM); in the assay on Pseudomonas aeruginosa [12], 4 µg/mL (≈ 3.55 µM). The minimal inhibitory concentration (MIC) in the assay with Pseudomonas aeruginosa [13] was 4 µg/mL (≈ 3.55 µM).

On to `CC(C)C[C@@H]1NC(=O)[C@@H](Cc2ccccc2)NC(=O)[C@H](CCN)NC(=O)[C@@H](NC(=O)[C@@H](CN)NC(=O)[C@@H](NC(=O)[C@H](N)CSSCCC2CCCCC2)[C@@H](C)O)CCNC(=O)[C@H]([C@@H](C)O)NC(=O)[C@H](CCN)NC(=O)[C@H](CCN)NC1=O`, for which the MIC with Escherichia coli [1] is 2 µg/mL (≈ 1.67 µM); with Escherichia coli [2], 0.5 µg/mL (≈ 0.419 µM); in the assay with Escherichia coli [3], 4 µg/mL (≈ 3.35 µM); with Klebsiella pneumoniae [4], 1 µg/mL (≈ 0.837 µM); in the assay on Klebsiella pneumoniae [5], 1 µg/mL (≈ 0.837 µM); with Klebsiella pneumoniae [6] it was 1 µg/mL (≈ 0.837 µM). Besides, the minimal inhibitory concentration (MIC) worked out at 0.5 µg/mL (≈ 0.419 µM) in the assay with Acinetobacter baumannii [7]; 1 µg/mL (≈ 0.837 µM) in the assay with Acinetobacter baumannii [8]; 1 µg/mL (≈ 0.837 µM) in the assay with Acinetobacter baumannii [9]; 0.5 µg/mL (≈ 0.419 µM) with Acinetobacter baumannii [10]; 2 µg/mL (≈ 1.67 µM) with Pseudomonas aeruginosa [11]; 2 µg/mL (≈ 1.67 µM) in the assay on Pseudomonas aeruginosa [12]. For the same compound, in the assay with Pseudomonas aeruginosa [13], the MIC was found to be 2 µg/mL (≈ 1.67 µM).

In the case of `CC(C)C[C@@H]1NC(=O)[C@@H](Cc2ccccc2)NC(=O)[C@H](CCN)NC(=O)[C@@H](NC(=O)[C@@H](CN)NC(=O)[C@@H](NC(=O)[C@H](N)CSSCc2cccc(Cl)c2)[C@@H](C)O)CCNC(=O)[C@H]([C@@H](C)O)NC(=O)[C@H](CCN)NC(=O)[C@H](CCN)NC1=O`, the MIC came out at 2 µg/mL (≈ 1.65 µM) with Escherichia coli [1]; 0.5 µg/mL (≈ 0.414 µM) with Escherichia coli [2]; 16 µg/mL (≈ 13.2 µM) in the assay on Escherichia coli [3]; 0.5 µg/mL (≈ 0.414 µM) in the assay on Klebsiella pneumoniae [4]; 2 µg/mL (≈ 1.65 µM) with Klebsiella pneumoniae [5]; 8 µg/mL (≈ 6.62 µM) in the assay with Klebsiella pneumoniae [6]. The MIC turned out to be 0.5 µg/mL (≈ 0.414 µM) in the assay on Acinetobacter baumannii [7]; 0.5 µg/mL (≈ 0.414 µM) in the assay with Acinetobacter baumannii [8]; 0.5 µg/mL (≈ 0.414 µM) with Acinetobacter baumannii [9]; 0.5 µg/mL (≈ 0.414 µM) in the assay on Acinetobacter baumannii [10]; 1 µg/mL (≈ 0.827 µM) in the assay on Pseudomonas aeruginosa [11]; 0.5 µg/mL (≈ 0.414 µM) in the assay with Pseudomonas aeruginosa [12]. Further, the MIC in the assay on Pseudomonas aeruginosa [13] is 2 µg/mL (≈ 1.65 µM).

With `CC(C)C[C@@H]1NC(=O)[C@@H](Cc2ccccc2)NC(=O)[C@H](CCN)NC(=O)[C@@H](NC(=O)CNC(=O)[C@@H](NC(=O)[C@H](N)CSSCc2cccc(Cl)c2)[C@@H](C)O)CCNC(=O)[C@H]([C@@H](C)O)NC(=O)[C@H](CCN)NC(=O)[C@H](CCN)NC1=O`, the MIC was determined as 2 µg/mL (≈ 1.7 µM) in the assay with Escherichia coli [1]; 0.25 µg/mL (≈ 0.212 µM) in the assay on Escherichia coli [2]; 8 µg/mL (≈ 6.78 µM) with Escherichia coli [3]; 1 µg/mL (≈ 0.848 µM) in the assay on Klebsiella pneumoniae [4]; 0.5 µg/mL (≈ 0.424 µM) in the assay with Klebsiella pneumoniae [5]; 0.5 µg/mL (≈ 0.424 µM) with Klebsiella pneumoniae [6]. In addition, the MIC is 1 µg/mL (≈ 0.848 µM) in the assay on Acinetobacter baumannii [7]; 1 µg/mL (≈ 0.848 µM) with Acinetobacter baumannii [8]; 1 µg/mL (≈ 0.848 µM) in the assay on Acinetobacter baumannii [9]; 1 µg/mL (≈ 0.848 µM) in the assay on Acinetobacter baumannii [10]; 4 µg/mL (≈ 3.39 µM) in the assay with Pseudomonas aeruginosa [11]; 4 µg/mL (≈ 3.39 µM) in the assay on Pseudomonas aeruginosa [12]. The MIC in the assay on Pseudomonas aeruginosa [13] was found to be 4 µg/mL (≈ 3.39 µM).
